Test [1] deals with Rattus norvegicus. Put plainly: Percentage of animals emitting >80% of lever presses in LSD trained rats at a compound dose of 12.6 uM/Kg. The class given is functional. The method in brief: (§1)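 Male Sprague–Dawley rats (200–220 g) in a two-lever, FR50 food-reinforced task. Rats were trained to discriminate saline from LSD tartrate (0.08 mg/kg), DOI HCl (0.4 mg/kg) or LY293284 (0.025 mg/kg) in 15-min sessions. %SDL is the share of rats making over 80% of presses on the drug lever. %D is the share failing to make 50 presses within 15 min. ED50 by Litchfield–Wilcoxon log-probit.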

Test [2] concerns Rattus norvegicus. Put plainly: Percentage of animals emitting >80% of lever presses in […] trained rats at a compound dose of 12.6 uM/Kg. The format is functional. The method in brief: as §1
Test [3] concerns Rattus norvegicus. Kind of test: Percentage of animals failing to emit 50 lever presses within 15 min in […] trained rats at a compound dose of 2 mg/kg. The format is functional. The method in brief:
(§2)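 Two-lever drug discrimination in male Sprague–Dawley rats (200–220 g at start), trained against saline on LSD tartrate (0.08 mg/kg), DOI HCl (0.4 mg/kg) or LY293284 (0.025 mg/kg). FR50 food-pellet reinforcement, levers counterbalanced, 15-min sessions at 22–24 °C. %D is the share of tested rats not completing 50 lever presses within 15 min.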

Test [4] deals with Rattus norvegicus. Put plainly: Percentage of animals failing to emit 50 lever presses within 15 min in […] trained rats at a compound dose of 8 mg/kg. The class given is functional. The method in brief:
as §2

In test [5] the test system is Rattus norvegicus. Put plainly: Percentage of animals emitting >80% of lever presses in LSD trained rats at a compound dose of 6.32 uM/Kg. The class given is functional. The method in brief:
as §1

The test system of test [6] is Rattus norvegicus. Kind of test: Percentage of animals emitting >80% of lever presses in […] trained rats at a compound dose of 6.32 uM/Kg. The format is functional. The method in brief:
as §1

Test [7] concerns Rattus norvegicus. Kind of test: Percentage of animals emitting >80% of lever presses in DOI trained rats at a compound dose of 50.6 uM/Kg. The class given is functional. The method in brief:
as §1

For test [8], the target named is T1, 5-hydroxytryptamine receptor 1A (Rattus norvegicus, UniProt P19327).
T1 sequence (P19327 whole entry): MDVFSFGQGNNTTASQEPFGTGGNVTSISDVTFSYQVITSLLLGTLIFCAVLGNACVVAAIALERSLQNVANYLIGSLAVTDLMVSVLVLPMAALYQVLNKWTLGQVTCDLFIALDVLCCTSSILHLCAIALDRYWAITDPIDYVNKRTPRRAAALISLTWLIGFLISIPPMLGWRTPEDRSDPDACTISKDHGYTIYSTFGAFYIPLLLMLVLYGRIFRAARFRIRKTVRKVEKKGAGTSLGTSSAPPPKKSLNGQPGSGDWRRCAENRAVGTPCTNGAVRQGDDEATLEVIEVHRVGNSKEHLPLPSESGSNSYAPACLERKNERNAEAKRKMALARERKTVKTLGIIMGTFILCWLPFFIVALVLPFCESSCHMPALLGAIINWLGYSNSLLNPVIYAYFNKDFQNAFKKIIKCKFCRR
Kind of test: Compound was tested for the displacement of [3H]-8-OH- DPAT from rat brain 5-hydroxytryptamine 1A receptor. The method in brief: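 Pooled rat hippocampal membranes were preincubated at 37 °C. Buffer was 50 mM Tris HCl pH 7.4 with 0.5 mM Na2EDTA, 10 mM MgCl2, 0.1% Na ascorbate and pargyline. 200–400 μg protein was incubated with [3H]-8-OH-DPAT for 15 min at 37 °C, then GF/C filtered and scintillation counted. Nonspecific binding was defined with 10 μM 5-HT. Triplicate tubes.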
In general terms: Displacement assays read how much labelled ligand stays bound in the presence of the test substance.

The subject of test [9] is Rattus norvegicus. Kind of test: Percentage of animals emitting >80% of lever presses in DOI trained rats at a compound dose of 6.32 uM/Kg. The class given is functional. The method in brief: as §1
Test [10] relates to Rattus norvegicus. Put plainly: Percentage of animals failing to emit 50 lever presses within 15 min in DOI trained rats at a compound dose of 16 mg/kg. The format is functional. The method in brief: as §1
Test [11] deals with Rattus norvegicus. Put plainly: Percentage of animals failing to emit 50 lever presses within 15 min in […] trained rats at a compound dose of 4 mg/kg. The format is functional. The method in brief:
as §2

Test [12] deals with Rattus norvegicus. Kind of test: Percentage of animals failing to emit 50 lever presses within 15 min in LSD trained rats at a compound dose of 16 mg/kg. The class given is functional. The method in brief: as §1
In test [13] the target is 5-hydroxytryptamine receptor 2A (Homo sapiens, UniProt P28223). Put plainly: Compound was tested for the displacement of [125I]-DOI from clone human 5-hydroxytryptamine 2A receptor. The method in brief:
(§3)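 Membranes from AV12 hamster fibroblasts stably expressing human 5-HT2A or 5-HT2C. [125I]DOI was about 0.07–0.15 nM final. Buffer was 50 mM Tris-HCl pH 7.4 with 10 μM pargyline, 9.75 mM MgCl2, 0.5 mM Na2-EDTA and 0.1% Na ascorbate. Incubation was 30 min at 37 °C with about 40 μg protein (2A) or 30 μg (2C). Nonspecific binding used 1 μM ketanserin (2A) or 10 μM mianserin (2C). Read by gamma counting; sigmoid nonlinear regression.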

Test [14] concerns Rattus norvegicus. Kind of test: Percentage of animals failing to emit 50 lever presses within 15 min in LSD trained rats at a compound dose of 0.5 mg/kg. The format is functional. The method in brief: as §1
Test [15] deals with Rattus norvegicus. Put plainly: Percentage of animals emitting >80% of lever presses in […] trained rats at a compound dose of 50.6 uM/Kg. The format is functional. The method in brief:
as §1

Test [16] relates to Rattus norvegicus. Put plainly: Percentage of animals emitting >80% of lever presses in DOI trained rats at a compound dose of 12.6 uM/Kg. The format is functional. The method in brief: as §1
The subject of test [17] is Rattus norvegicus. Put plainly: Percentage of animals failing to emit 50 lever presses within 15 min in DOI trained rats at a compound dose of 8 mg/kg. The format is functional. The method in brief:
as §1

The test system of test [18] is Rattus norvegicus. Kind of test: Percentage of animals emitting >80% of lever presses in LSD trained rats at a compound dose of 25.3 uM/Kg. The format is functional. The method in brief: as §1
The target of test [19] is T2, 5-hydroxytryptamine receptor 2C (Homo sapiens, UniProt P28335).
T2 sequence (P28335 whole entry): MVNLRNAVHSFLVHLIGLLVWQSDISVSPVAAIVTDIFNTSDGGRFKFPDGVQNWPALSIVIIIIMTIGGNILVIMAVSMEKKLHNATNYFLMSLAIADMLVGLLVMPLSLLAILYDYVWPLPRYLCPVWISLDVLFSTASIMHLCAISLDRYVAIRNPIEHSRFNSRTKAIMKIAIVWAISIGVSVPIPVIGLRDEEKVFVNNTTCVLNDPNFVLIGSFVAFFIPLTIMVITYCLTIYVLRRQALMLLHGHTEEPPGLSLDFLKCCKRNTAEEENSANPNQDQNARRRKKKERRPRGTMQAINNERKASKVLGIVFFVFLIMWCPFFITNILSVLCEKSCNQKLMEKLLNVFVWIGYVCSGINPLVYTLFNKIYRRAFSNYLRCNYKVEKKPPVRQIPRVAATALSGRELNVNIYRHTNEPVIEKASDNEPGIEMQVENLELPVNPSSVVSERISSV
Put plainly: Compound was tested for the displacement of [125I]DOI from cloned human 5-hydroxytryptamine 2C receptor. The method in brief:
as §3

Test [20] has as its system Rattus norvegicus. Put plainly: Percentage of animals failing to emit 50 lever presses within 15 min in DOI trained rats at a compound dose of 2 mg/kg. The format is functional. The method in brief: as §1
Test [21] relates to Rattus norvegicus. Put plainly: Percentage of animals failing to emit 50 lever presses within 15 min in DOI trained rats at a compound dose of 4 mg/kg. The format is functional. The method in brief:
as §1

Chain of 5-hydroxytryptamine receptor 2A (P28223 whole entry): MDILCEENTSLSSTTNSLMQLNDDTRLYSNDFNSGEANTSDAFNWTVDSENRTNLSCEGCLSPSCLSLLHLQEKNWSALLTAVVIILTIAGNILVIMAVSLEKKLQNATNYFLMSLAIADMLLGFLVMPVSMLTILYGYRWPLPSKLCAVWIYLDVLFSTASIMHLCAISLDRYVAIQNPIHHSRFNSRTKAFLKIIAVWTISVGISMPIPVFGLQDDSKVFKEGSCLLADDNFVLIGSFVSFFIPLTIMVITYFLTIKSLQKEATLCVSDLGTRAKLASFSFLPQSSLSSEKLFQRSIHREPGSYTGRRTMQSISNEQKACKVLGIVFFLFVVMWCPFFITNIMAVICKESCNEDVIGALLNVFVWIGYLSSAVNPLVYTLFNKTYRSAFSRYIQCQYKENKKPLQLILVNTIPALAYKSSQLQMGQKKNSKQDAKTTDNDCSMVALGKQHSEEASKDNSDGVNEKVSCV

Take `CN(C)CCc1c[nH]c2sccc12`: the SDL was found to be 16.7% in the test with Rattus norvegicus [1]; 67% in the test with Rattus norvegicus [2]; 9% in the test on Rattus norvegicus [5]; 10% in the test with Rattus norvegicus [6]; 0% in the test on Rattus norvegicus [7]; 0% with Rattus norvegicus [9]. The SDL in the test on Rattus norvegicus [15] is given as 83%; with Rattus norvegicus [16], 0%; with Rattus norvegicus [18], 9%. In addition, the D is on record as 0% in the test with Rattus norvegicus [3]; 0% with Rattus norvegicus [4]; 50% in the test with Rattus norvegicus [10]; 0% in the test with Rattus norvegicus [11]; 50% in the test on Rattus norvegicus [12]; 22% in the test on Rattus norvegicus [14]. For the same molecule, the D is recorded as 12.5% in the test with Rattus norvegicus [17], 0% in the test with Rattus norvegicus [20] and 0% in the test with Rattus norvegicus [21]. Besides, the Ki is 184 nM in [8], 106 nM in test [13] and 102 nM in test [19].

What is called Ki is a dissociation constant, usually derived from enzyme kinetics or from competition with a known ligand.

Source of the values: ChEMBL document CHEMBL1132613 (J Med Chem, 1999).
